Experimental data published in ChEMBL document CHEMBL4390685, “Synthesis, antibacterial and cytotoxic evaluation of flavipucine and its derivatives” (Bioorg Med Chem Lett, 2019).
≈ marks a conversion by molar mass, not a printed value. Calls of active or inactive are those of the source. The rule behind the calls is not given here.

Experiments:
Bacillus subtilis [1] = test: Antibacterial activity against Bacillus subtilis NBRC 3134 after 18 hrs by broth microdilution method; assay type: functional; conditions: NBRC 3134, 18 h
Outline: (§1)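 Broth microdilution run to CLSI standard methods. MIC taken as the lowest concentration inhibiting growth. Ampicillin and chloramphenicol served as positive controls. Compounds were tested up to 128 µg/mL.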

Bacillus subtilis [2] = test: Bactericidal activity against Bacillus subtilis NBRC 3134 incubated for 18 hrs followed by inoculums transfer to MHA plate and further incubated for 24 hrs; assay type: functional
Outline: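 MBC determined per CLSI methods following broth microdilution MIC testing. Ampicillin and chloramphenicol served as positive controls.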

HL-60 [3] = test: Cytotoxicity against human HL60 cells assessed as reduction in cell viability incubated for 48 hrs by WST8 dye based assay; assay type: functional; conditions: HL-60, 48 h
Outline: (§2)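 Suspension leukemia lines (HL-60 promyelocytic, Jurkat T-ALL) exposed to a range of concentrations for 48 h. Viability read by WST-8. IC50 is the concentration giving 50% loss of viability, mean ± SD of triplicates. SN-38 served as positive control.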

Escherichia coli = test: Antibacterial activity against Escherichia coli NBRC 3301 after 17 hrs by broth microdilution method; assay type: functional; conditions: NBRC 3301, 17 h; outline: as §1
A549 = test: Cytotoxicity against human A549 cells assessed as reduction in cell viability incubated for 48 hrs by WST8 dye based assay; assay type: functional; conditions: A549, 48 h
Outline: (§3)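 Adherent human cancer lines (A549 lung, HCT116 colon, HeLa cervix, TE8 esophageal squamous) exposed to a range of concentrations for 48 h. Viability read by WST-8. IC50 taken as 50% inhibition of viability, mean ± SD of triplicate experiments. SN-38 served as positive control. Tested up to 100 μM.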

HCT-116 = test: Cytotoxicity against human HCT116 cells assessed as reduction in cell viability incubated for 48 hrs by WST8 dye based assay; assay type: functional; conditions: HCT-116, 48 h; outline: as §3
HeLa = test: Cytotoxicity against human HeLa cells assessed as reduction in cell viability incubated for 48 hrs by WST8 dye based assay; assay type: functional; outline: as §3
TE-8 = test: Cytotoxicity against human TE8 cells assessed as reduction in cell viability incubated for 48 hrs by WST8 dye based assay; assay type: functional; conditions: TE-8, 48 h; outline: as §3
Jurkat = test: Cytotoxicity against human Jurkat cells assessed as reduction in cell viability incubated for 48 hrs by WST8 dye based assay; assay type: functional; outline: as §2
HEK293 = test: Cytotoxicity against human HEK293 cells assessed as reduction in cell viability incubated for 48 hrs by WST8 dye based assay; conditions: HEK293, 48 h
Outline: (§4)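 Adherent non-cancer cells (HEK293, Ad5-transformed embryonic kidney; MRC-5, normal diploid fibroblast) treated with graded concentrations for 48 h. WST-8 viability read-out. IC50 reported as mean ± SD of triplicate experiments. SN-38 served as positive control. Tested up to 50 μM.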

MRC5 = test: Cytotoxicity against human MRC5 cells assessed as reduction in cell viability incubated for 48 hrs by WST8 dye based assay; conditions: MRC5, 48 h; outline: as §4
HL-60 [4] = test: Induction of cell death in human HL60 cells assessed as reduction in cell viability at 2 uM incubated for 6 hrs after pre-treatment with caspase inhibitor Z-Asp-CH2-DCB for 1 hr by WST8 dye based assay; assay type: functional
HL-60 [5] = test: Induction of DNA fragmentation in human HL60 cells at 0.5 to 5 uM after 6 hrs by […] staining-based agarose gel electrophoresis; assay type: functional, cell-based

Structure (SMILES) | MIC (Bacillus subtilis [1]) | MBC (Bacillus subtilis [2]) | IC50 (HL-60 [3]) | MIC (Escherichia coli) | IC50 (A549) | IC50 (HCT-116) | IC50 (HeLa) | IC50 (TE-8) | IC50 (Jurkat) | IC50 (HEK293) | IC50 (MRC5) | Activity (HL-60 [4]) | Activity (HL-60 [5])
CC1=CC(=O)[C@]2(O[C@@H]2C(=O)CC(C)C)C(=O)N1 | 8 µg/mL (≈ 33.7 µM) | 8 µg/mL (≈ 33.7 µM) | 1.7 µM |  |  |  |  |  |  |  |  |  | 
CC1=CC(=O)[C@@]2(O[C@H]2C(=O)CC(C)C)C(=O)N1 | 8 µg/mL (≈ 33.7 µM) | 8 µg/mL (≈ 33.7 µM) | 1.6 µM |  |  |  |  |  |  |  |  |  | 
CC(C)CC(=O)[C@@H]1O[C@@]12C(=O)C=C(Cc1ccccc1)NC2=O (racemic) | 128 µg/mL (≈ 408 µM) | 128 µg/mL (≈ 408 µM) | 37.3 µM | > 128 µg/mL | > 100 µM | > 100 µM | > 100 µM | > 100 µM | > 50 µM | > 50 µM | > 50 µM |  | 
CC(C)C[C@]1(O)NC(=O)[C@]2(OC(Cc3ccccc3)=CC2=O)[C@H]1O (racemic) | > 128 µg/mL | > 128 µg/mL | 28 µM | > 128 µg/mL | > 100 µM | > 100 µM | > 100 µM | > 100 µM | > 50 µM | > 50 µM | > 50 µM |  | 
CC1=CC(=O)[C@]2(O1)C(=O)N[C@@](O)(CC(C)C)[C@@H]2O (racemic) | > 128 µg/mL | > 128 µg/mL | > 50 µM | > 128 µg/mL | > 100 µM | > 100 µM | > 100 µM | > 100 µM | > 50 µM | > 50 µM | > 50 µM |  | 
CC(C)CC(=O)C1Oc2cc(Cc3ccccc3)[nH]c(=O)c2O1 (racemic) | > 128 µg/mL | > 128 µg/mL | > 50 µM | > 128 µg/mL | > 100 µM | > 100 µM | > 100 µM | > 100 µM | > 50 µM | > 50 µM | > 50 µM |  | 
CC(C)C[C@@]12NC(=O)[C@]3(O)C(=O)C[C@@](C)(O[C@@H]31)O2 (racemic) | > 128 µg/mL | > 128 µg/mL | 37.7 µM | > 128 µg/mL | > 100 µM | > 100 µM | > 100 µM | > 100 µM | > 50 µM | > 50 µM | > 50 µM |  | 
Cc1cc2c(c(=O)[nH]1)OC(C(=O)CC(C)C)O2 (racemic) | > 128 µg/mL | > 128 µg/mL | 19.9 µM | > 128 µg/mL | > 100 µM | > 100 µM | > 100 µM | > 100 µM | > 50 µM | > 50 µM | > 50 µM |  | 
CC1=CC(=O)C2(OC2C(=O)CC(C)C)C(=O)N1 (racemic) | 8 µg/mL (≈ 33.7 µM) | 8 µg/mL (≈ 33.7 µM) | 1.8 µM | > 128 µg/mL | 32.1 µM | 30.4 µM | 40.5 µM | 21.6 µM | 8 µM | 35.9 µM | 33.2 µM | Active | inactive
CCc1c2c(nc3ccc(O)cc13)-c1cc3c(c(=O)n1C2)COC(=O)[C@]3(O)CC [7-ETHYL-10-HYDROXYCAMPTOTHECIN] |  |  | 2.4 µM |  | 6.6 µM | < 1 µM | 13.1 µM | < 1 µM | < 1 µM | < 1 µM | 15.3 µM |  | 
CC1(C)S[C@@H]2[C@H](NC(=O)[C@H](N)c3ccccc3)C(=O)N2[C@H]1C(=O)O [AMPICILLIN] | < 0.5 µg/mL | < 0.5 µg/mL |  | 4 µg/mL (≈ 11.4 µM) |  |  |  |  |  |  |  |  | 
O=C(N[C@H](CO)[C@H](O)c1ccc([N+](=O)[O-])cc1)C(Cl)Cl [CHLORAMPHENICOL] | 4 µg/mL (≈ 12.4 µM) | 64 µg/mL (≈ 198 µM) |  |  |  |  |  |  |  |  |  |  | 
